The target of one data set is T1, Orexin receptor type 2 (Homo sapiens, UniProt O43614).
T1 sequence (O43614 whole entry): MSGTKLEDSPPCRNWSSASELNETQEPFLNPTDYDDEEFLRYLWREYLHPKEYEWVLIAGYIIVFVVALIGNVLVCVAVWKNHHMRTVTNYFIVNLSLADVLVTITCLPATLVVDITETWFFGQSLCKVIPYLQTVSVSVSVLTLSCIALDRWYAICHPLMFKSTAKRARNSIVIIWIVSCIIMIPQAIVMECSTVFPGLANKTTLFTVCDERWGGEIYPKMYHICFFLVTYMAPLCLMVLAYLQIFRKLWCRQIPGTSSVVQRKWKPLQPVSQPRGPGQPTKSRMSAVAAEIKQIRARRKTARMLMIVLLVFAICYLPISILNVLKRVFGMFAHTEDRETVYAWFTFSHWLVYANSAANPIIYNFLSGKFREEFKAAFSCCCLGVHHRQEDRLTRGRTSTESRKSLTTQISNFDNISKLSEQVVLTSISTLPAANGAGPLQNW
The data set can be described thus: Antagonist activity at human OX2 receptor expressed in HEK cells assessed as inhibition of orexin A-induced Ca2+ accumulation after 1 hr by Fluo-4-AM staining-based FLIPR assay. The data set is classed as functional, cell-based, HEK293. Summed up: (§1)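 Recombinant CHO or HEK cells expressing human OX1R or OX2R, serum-deprived overnight in HEPES buffer pH 7.4 with 1% BSA. Cells were loaded with 2 μM Fluo4-AM plus 0.1 mM probenecid for 1 h. Compound (up to eight concentrations, usually 10⁻⁹–10⁻⁵ M) was added first, then submaximal orexin A 1 h later. Curves run in triplicate; pKi from IC50 by Cheng–Prusoff.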

Data set [1] concerns the target T2, Orexin/Hypocretin receptor type 1 (Homo sapiens, UniProt O43613).
T2 sequence (O43613 whole entry): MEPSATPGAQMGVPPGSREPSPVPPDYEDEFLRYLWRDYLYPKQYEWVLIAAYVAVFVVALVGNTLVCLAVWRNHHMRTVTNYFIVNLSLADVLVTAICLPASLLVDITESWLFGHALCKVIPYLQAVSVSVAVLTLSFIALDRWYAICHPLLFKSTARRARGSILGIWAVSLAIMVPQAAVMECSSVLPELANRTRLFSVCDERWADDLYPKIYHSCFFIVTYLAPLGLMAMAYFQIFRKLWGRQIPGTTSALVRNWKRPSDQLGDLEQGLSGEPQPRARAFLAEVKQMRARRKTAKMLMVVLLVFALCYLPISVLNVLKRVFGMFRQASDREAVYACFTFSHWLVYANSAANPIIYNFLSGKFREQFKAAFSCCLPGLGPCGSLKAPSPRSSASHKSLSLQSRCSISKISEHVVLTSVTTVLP
The data set can be described thus: Antagonist activity at human OX1 receptor expressed in CHO cells assessed as inhibition of orexin A-induced Ca2+ accumulation after 1 hr by Fluo-4-AM staining-based FLIPR assay. The data set is classed as functional, cell-based. The following applies: for pIC50: cho. Summed up: as §1

Data set [2] in a line: Volume of distribution at steady state in C57BL/6 mouse at 1 mg/kg, iv. The data set is classed as ADME, organism-based. Details: dose 1 mg/kg, route intravenous. The following applies: in vivo, read-out: Vdss. In outline:
(§2)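 Cassette PK in male C57BL/6 mice (20–30 g), up to five test compounds plus one reference. Iv 1 mg/kg in NMP/blank plasma 10/90 v/v, 5 mL/kg, saphenous vein. Oral 3 mg/kg suspended in 0.5% w/v carboxymethylcellulose in water/Tween 80 (99.5/0.5), 10 mL/kg gavage. Blood sampled 5 min (iv) or 15 min (po) to 24 h, n = 3 per time point, measured by LC/MS/MS.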

A short description of data set [3]: Ratio of drug level in brain to blood in C57BL/6 mouse at 3 mg/kg, po after 15 mins. Details: dose 3 mg/kg, route oral. The data set is classed as ADME, organism-based. In outline: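 Male C57BL/6 mice (20–30 g), cassette dosing of up to five compounds plus a reference. Blood and brain collected 15 min post-dose, n = 3. Brain homogenised in 2 mM KH2PO4 and extracted with acetonitrile. LC/MS/MS quantitation; mean brain/blood ratio.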

Data set [4] can be described thus: AUC (infinity) in C57BL/6 mouse blood at 3 mg/kg, po. The data set is classed as ADME, organism-based. Details: time infinity, dose 3 mg/kg, route oral. Summed up: as §2
Data set [5] in a line: Oral bioavailability in C57BL/6 mouse blood at 3 mg/kg. The data set is classed as ADME, organism-based. In outline: as §2
Data set [6] can be described thus: Total blood clearance in C57BL/6 mouse at 1 mg/kg, iv. The data set is classed as ADME, organism-based. Further details: dose 1 mg/kg, route intravenous. Summed up: as §2
Data set [7] can be described thus: Cmax in C57BL/6 mouse blood at 3 mg/kg, po. The data set is classed as ADME, organism-based. Details: dose 3 mg/kg, route oral. Summed up:
as §2

Molecules are shown by their SMILES.

With `Cc1cc(C)nc(N2CCC3(CCCN(Cc4cn(C)c5ccccc45)C3=O)CC2)n1`, the inhibition constant (Ki) on Orexin receptor type 2 was 20.9 nM; in data set [1] it was 1450 nM.

With `O=C1N(Cc2c[nH]c3ccccc23)CCCC12CCN(c1ncccn1)CC2`, the inhibitory constant (Ki) on Orexin receptor type 2 was 550 nM. For the same molecule, the pIC50 in data set [1] is listed as > 5.

On to `O=C1CCCC2(CCN(c3cnc4ccccc4n3)CC2)N1Cc1cccc2[nH]ccc12`, for which the Vd in data set [2] is 3.1 L/kg. The results for the inhibition constant Ki (at Orexin receptor type 2; in data set [1]) were 0.457 nM and 9.12 nM, respectively. The Kp at 0.25 h in data set [3] worked out at 0.2. The molecule further yielded an AUC(0-inf) in data set [4] of 0.031 µM·h. Further, the bioavailability in data set [5] amounted to 5%. Besides, in data set [6], the clearance turned out to be 188 mL/min/kg. The molecule further came in with a Cmax in data set [7] of 18 nM.

For the molecule `O=C1N(Cc2c[nH]c3ccccc23)CCCC12CCN(c1cnc3ccccc3n1)CC2`, the Ki at Orexin receptor type 2 was 61.7 nM; in data set [1] it was 288 nM.

Consider `Cc1cc(C)nc(N2CCC3(CCCN(Cc4c[nH]c5ncccc45)C3=O)CC2)n1`, for which the Ki at Orexin receptor type 2 is 16.2 nM; in data set [1], 1320 nM.

`O=C1N(Cc2cccc3[nH]ccc23)CCCC12CCN(c1cnc3ccccc3n1)CC2`: the results for the Ki (on Orexin receptor type 2; in data set [1]) were 77.6 nM and 550 nM, respectively.

On to `Cc1cc(C)nc(N2CCC3(CCCN(Cc4c[nH]c5ccccc45)C3=O)CC2)n1`, for which the Ki at Orexin receptor type 2 was 6.92 nM; in data set [1], 661 nM.

With `Cc1cc(C)nc(N2CCC3(CCCN(Cc4nn(C)cc4-c4ccccc4)C3=O)CC2)n1`, the Ki at Orexin receptor type 2 is 17.4 nM; in data set [1], 813 nM.

For the molecule `Cc1cc(C)nc(N2CCC3(CCCN(Cc4[nH]nnc4-c4ccccc4)C3=O)CC2)n1`, the Ki is 1.17 nM at Orexin receptor type 2 and 708 nM in data set [1].

With `O=C(Cc1ccccc1)N1CCCC12CCN(c1cnc3ccccc3n1)CC2`, the Ki at Orexin receptor type 2 was 186 nM; in data set [1] it was 955 nM.

As to `O=C1N(Cc2c[nH]c3ccccc23)CCCC12CCN(c1cnccn1)CC2`, at Orexin receptor type 2, the Ki was 309 nM. Further, the pIC50 in data set [1] is > 5.

`COc1ccc2[nH]cc(CN3CCCC4(CCN(c5nc(C)cc(C)n5)CC4)C3=O)c2c1`: the inhibition constant Ki at Orexin receptor type 2 is 0.166 nM; in data set [1], 20.4 nM.

Turning to `O=C1CCCC2(CCN(c3cnc4ccccc4n3)CC2)N1Cc1ccccc1`, the inhibition constant Ki is 589 nM on Orexin receptor type 2 and 1480 nM in data set [1].

`Cc1ccnc(N2CCC3(CCCN(Cc4c[nH]c5ccccc45)C3=O)CC2)n1`: the Ki at Orexin receptor type 2 is 26.9 nM; in data set [1], 1410 nM.

Consider `O=C1N(Cc2ccccc2)CCCC12CCN(c1cnc3ccccc3n1)CC2`, for which the Ki on Orexin receptor type 2 is 182 nM; in data set [1], 1550 nM.

On to `O=C1CCCC2(CCN(c3nc4ccccc4o3)CC2)N1Cc1cccc2[nH]ccc12`, for which the inhibition constant (Ki) at Orexin receptor type 2 is 3.16 nM; in data set [1], 18.6 nM.

As to `Cc1cc(C)nc(N2CCC3(CCCN(Cc4nn(C)nc4-c4ccccc4)C3=O)CC2)n1`, the inhibitory constant (Ki) on Orexin receptor type 2 is 4.57 nM; in data set [1], 759 nM.

In the case of `Cc1cc(C)nc(N2CCC3(CCCN(Cc4n[nH]c5ccccc45)C3=O)CC2)n1`, the inhibitory constant (Ki) was 6.92 nM on Orexin receptor type 2 and 490 nM in data set [1].

`Cc1cc(C)nc(N2CCC3(CCCC(=O)N3Cc3cccc4[nH]ccc34)CC2)n1`: the Ki on Orexin receptor type 2 was 0.851 nM; in data set [1] it was 372 nM.

With `O=C1CCCC2(CCN(c3cnc4ccccc4n3)CC2)N1Cc1c[nH]c2ccccc12`, the inhibition constant (Ki) is 69.2 nM on Orexin receptor type 2 and 275 nM in data set [1].

As to `Cc1ccc(C)c(CN2C(=O)CCCC23CCN(c2cnc4ccccc4n2)CC3)c1`, the inhibition constant Ki at Orexin receptor type 2 was 12.9 nM; in data set [1], 58.9 nM.

For `Cc1cc(C)nc(N2CCC3(CCCN(Cc4n[nH]cc4-c4ccccc4)C3=O)CC2)n1`, the Ki is 3.89 nM on Orexin receptor type 2 and 776 nM in data set [1].

Usually Ki stands for the equilibrium dissociation constant of an inhibitor or competing ligand from its target. The term pIC50 denotes −log10 of the IC50, conventionally taken in molar units. By Kp is commonly meant the ratio of the level in a tissue or fluid to that in plasma or blood. As a reminder, the AUC(0-inf) is the area under the concentration-time curve extrapolated to infinity. Lower therefore signals low exposure. Broadly, the bioavailability is dose-corrected exposure relative to a reference, in per cent. A high value points to much systemic uptake. A word on the clearance: it is the volume of plasma or blood freed of the substance per unit of time. Lower therefore signals a low capacity for elimination. Usually Cmax stands for the highest concentration seen after dosing.

(Values after ChEMBL document CHEMBL2434958, “Identification of a novel series of orexin receptor antagonists with a distinct effect on sleep architecture for the treatment of insomnia” (J Med Chem, 2013).)
